Rows were chosen to be rich in hits. Some 1.4% of all compounds tested hit in one or more screens of this group.
MT1-MMP act inh = blockers of MT1-MMP proenzyme processing, primary screen, HT1080 RFP-PRO-GFP cells, GFP/RFP fluorescence; 0.061% of 360,000 active; AID 651647, 2012; GFP/RFP ratio change, % at 20 µM; Matrix metalloproteinase-14 (Homo sapiens), P50281; GFP/RFP ratio fluorescence, overnight; percent of plate control window, DMSO zero;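 active = GFP/RFP ratio change of at least 30% with cell ATP level not reduced by more than half and red fluorescence within 50% of control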
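system = RFP-PRO-GFP reporter HT1080 cells | dosing = 20 µM single dose, 1% DMSO | timing = overnight cell settling, then overnight compound exposure, 37 °C, 5% CO2 | read-out basis = GFP/RFP fluorescence ratio | controls = DMSO and RFP-L50D-GFP cell wells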
SKN-1 inh = suppressors of acrylamide-induced Pgst-4::GFP reporter in worms, primary screen, SKN-1 inhibitor project, whole organism, uHTS, GFP/RFP fluorescence ratio, strain VP596; C. elegans VP596 Pgst-4::GFP/RFP ratio, 24 h; inhibition, % at 21.8 µM; 0.49% of 360,000 active; AID 624304, 2012;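 active = interference check ratio from 0.5 to 1.5 plus GFP to RFP signal ratio inhibition reaching or exceeding a fixed threshold, cut at about 30% in these data, passing the limit was not always enough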
iPSC survival up = enhancers of single-cell hiPSC survival, primary screen, ATPlite luminescence. 100% = ROCK inhibitor wells, 0% = DMSO. survival enhancement, % at 20 µM. 0.044% of 360,000 active. AID 602274, 2012; in the data active = survival enhancement above about 18%;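 note: cells exposed to compounds for 16 hours before the ATP read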
CendR NRP1 mod = modulators of CendR peptide binding to NRP-1, primary screen, biochemical, fluorescence polarization, uHTS. Neuropilin-1 (Homo sapiens), O14786. FAM-RPARPAR peptide binding to NRP-1. inhibition, % at 25 µM. 0.85% of 360,000 active. AID 602438, 2012;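 active = inhibition or corrected inhibition above about 18%, plus a signal ratio from 0.5 to 1.5, limit read from the data, passing the limit was not always enough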
Target sequence (O14786 whole entry, looked up): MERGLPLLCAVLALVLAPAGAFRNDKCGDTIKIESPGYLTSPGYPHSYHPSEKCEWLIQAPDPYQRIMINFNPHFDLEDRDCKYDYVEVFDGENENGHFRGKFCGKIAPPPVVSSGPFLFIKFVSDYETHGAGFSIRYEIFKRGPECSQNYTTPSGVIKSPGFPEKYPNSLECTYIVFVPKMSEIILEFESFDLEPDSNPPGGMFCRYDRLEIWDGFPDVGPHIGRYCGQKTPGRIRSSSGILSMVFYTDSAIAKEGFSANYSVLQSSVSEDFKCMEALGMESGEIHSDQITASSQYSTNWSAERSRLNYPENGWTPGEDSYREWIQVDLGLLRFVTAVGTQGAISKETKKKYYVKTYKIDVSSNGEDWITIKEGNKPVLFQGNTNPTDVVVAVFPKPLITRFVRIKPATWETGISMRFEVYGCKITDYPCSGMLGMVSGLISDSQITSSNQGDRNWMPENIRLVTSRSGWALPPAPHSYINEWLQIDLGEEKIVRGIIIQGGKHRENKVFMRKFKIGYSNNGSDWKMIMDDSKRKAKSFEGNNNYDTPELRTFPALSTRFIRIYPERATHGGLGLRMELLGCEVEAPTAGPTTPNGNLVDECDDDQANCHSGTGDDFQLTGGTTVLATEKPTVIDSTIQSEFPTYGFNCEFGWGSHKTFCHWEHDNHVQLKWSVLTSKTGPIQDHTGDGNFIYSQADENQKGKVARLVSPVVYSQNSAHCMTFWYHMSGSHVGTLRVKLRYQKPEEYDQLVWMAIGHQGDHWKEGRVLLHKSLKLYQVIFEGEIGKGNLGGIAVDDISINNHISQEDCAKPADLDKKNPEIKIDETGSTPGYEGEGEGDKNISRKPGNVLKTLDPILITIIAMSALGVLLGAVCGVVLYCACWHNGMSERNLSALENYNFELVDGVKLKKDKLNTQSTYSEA
MT1-MMP act val = MT1-MMP activation inhibitors, hit retest, confirmation, single concentration, fluorescence, HT1080 RFP-PRO-GFP cells. shares compounds with MT1-MMP act inh. GFP and RFP fluorescence ratio, overnight. inhibition, % at 20 µM. 10% of 200 active;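 active = inhibition of at least 50% in the primary cell screen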
Of the large screens only hits and unclear results are named; the others gave an inactive call (follow-up assays come after a bar, where shown).

Nc1cccc2[nH]c(C(F)(F)F)nc12	MT1-MMP act inh 51 | MT1-MMP act val inactive
CN1/C(=C\C=N\NC(=O)c2ccc(O)cc2)C(C)(C)c2ccccc21	MT1-MMP act inh 59 | MT1-MMP act val inactive
Cc1ccc(C(=O)NC(=S)/C=C2\N(C)c3ccccc3C2(C)C)cc1	MT1-MMP act inh 40 | MT1-MMP act val inactive
Cc1ccc(NC(=S)NCc2ccc3c(c2)cc(C)n3C)c(C)c1	MT1-MMP act inh 33 | MT1-MMP act val inactive
Nc1ccc(N2CCN(C(=O)c3ccco3)CC2)cc1	MT1-MMP act inh 43 | MT1-MMP act val inactive
CCN1C(=O)/C(=C\N(C(C)=O)c2ccccc2)OC1=S	none
CCOCCCNC(=O)C1CCN(Cc2cccc(OCc3ccccc3)c2)CC1	none
CCn1c(C)c(C2=CCN(S(=O)(=O)c3ccc(C)cc3)CC2)c2ccccc21	MT1-MMP act inh 31 | MT1-MMP act val inactive
COc1cc(F)c(C2=CC(=O)C[C@H](c3ccc4c(c3)OCO4)C2)cc1F	none
COC(=O)c1oc2ccc(OC)cc2c1N	none
CCSc1nc(=S)n(Cc2ccccc2)c(C)c1C(C)=O	MT1-MMP act inh 35 | MT1-MMP act val inactive
Cn1c(=NC(=O)c2cccc([N+](=O)[O-])c2)sc2ccccc21	none
O=C(CNC(=O)OCc1ccccc1)NCC(=O)Oc1ccc([N+](=O)[O-])cc1	none
CC1=NN(c2ccccc2)C(=O)C1N=Nc1ccc(N)cc1 (stereo not drawn)	MT1-MMP act inh 53, SKN-1 inh 41 | MT1-MMP act val 62
COc1ccc(Nc2nc(N)c3ccccc3n2)c(OC)c1	MT1-MMP act inh 39 | MT1-MMP act val inactive
COc1ccc2sc(/C=C/c3ccccc3O)[n+](C)c2c1	MT1-MMP act inh 34 | MT1-MMP act val inactive
O=C(NCc1cccc(F)c1)C1CCC(=O)N(CCc2cccc(F)c2)C1 (stereo not drawn)	none
O=C1c2ccccc2C(=O)c2c(O)c(O)cc(O)c21	MT1-MMP act inh 47 | MT1-MMP act val inactive
CSCC[C@H](NC(=O)OC(C)(C)C)c1nnc(SCc2cccc(F)c2)o1	none
COCCOc1ccc(C(F)(F)F)cc1NC(=O)COC(=O)c1c(C)noc1C	none
COc1cccc(C2=Nc3cccc4cccc(c34)N2)c1	MT1-MMP act inh 37 | MT1-MMP act val inactive
Cc1cc2cc(CNC(=S)Nc3ccc(OC(F)F)cc3)ccc2n1C	MT1-MMP act inh 47, SKN-1 inh 46 | MT1-MMP act val inactive
COc1ccc(-c2nnc(NC(=O)CSc3ccc(Cl)cc3)s2)cc1OC	MT1-MMP act inh 37 | MT1-MMP act val inactive
Cc1cc2cc(CN3C(=O)c4ccccc4C3=O)ccc2n1C	MT1-MMP act inh 32, SKN-1 inh 46 | MT1-MMP act val inactive
COCCNC(=O)/C(C#N)=C/c1c(N2CCN(c3ccccc3)CC2)nc2c(C)cccn2c1=O	none
CCCN1C(=O)/C(=C2/C=Cc3ccccc3N2CC)SC1=S	MT1-MMP act inh 45 | MT1-MMP act val inactive
Cc1cc2ccccc2c(=O)n1CC(=O)NCCC1=CCCCC1	none
C=C1CCN(C(CC(C)C)C(=O)OC)S(=O)(=O)c2ccccc21 (stereo not drawn)	none
Nc1ccc(N2CCN(C(=O)c3cccs3)CC2)cc1	MT1-MMP act inh 33, SKN-1 inh 48 | MT1-MMP act val inactive
COC(=O)C1NN=C(C(=O)c2ccccc2)C1c1ccccc1 (stereo not drawn)	none
Cc1cc(C)n(CC(=O)O)n1	none
CN1C(=O)/C(=C2/C=Cc3ccccc3N2CCCS(=O)(=O)O)SC1=S	MT1-MMP act inh 42 | MT1-MMP act val inactive
COc1ccc(S(=O)(=O)Nc2cc3c4c(c2)CCC(=O)N4CCC3)cc1	none
Cc1cc(C(=O)NNC(=O)c2ccc(Cl)cc2)c2ccccc2n1	none
CC(=O)Oc1ccc2oc(/C=C/N(C)C)c([N+](=O)[O-])c2c1	MT1-MMP act inh 45 | MT1-MMP act val inactive
Cc1[nH]c(=O)[nH]c(=O)c1S(=O)(=O)NCCOC12CC3CC(CC(C3)C1)C2	none
CCCn1c2ccc(/C(C)=N\O)cc2c2cc(/C(C)=N/O)ccc21	none
CCc1ccc(O)c(CNCCNCc2cc(CC)ccc2O)c1	none
O=C1c2ccccc2C(=O)c2c(NCCCN(CCO)CCO)cccc21	MT1-MMP act inh 30, SKN-1 inh 41 | MT1-MMP act val inactive
O=C(Nc1nnc(SCC(=O)N2CCCCC2)s1)c1cccs1	none
O=C(NNc1c2ccccc2nc2ccccc12)c1ccc(Cl)cc1	MT1-MMP act inh 40, SKN-1 inh 41 | MT1-MMP act val inactive
CCCCC(CC)CO (stereo not drawn)	none
CC1(C)CCCN(C(=O)c2ccc3c(c2NCCO)C(=O)c2ccccc2C3=O)C1	MT1-MMP act inh 40, CendR NRP1 mod 28 | MT1-MMP act val inactive
COc1ccc(C(=O)NCc2ccc3c(c2)cc(C)n3C)cc1	MT1-MMP act inh 31, SKN-1 inh 44 | MT1-MMP act val inactive
CCCN1/C(=C2/SC(=S)N(CC)C2=O)C=Cc2ccccc21	MT1-MMP act inh 40 | MT1-MMP act val inactive
CC(=O)Nc1ccc(N2CCN(C(=O)c3cccs3)CC2)cc1	none
O=S(=O)(NCCc1ccccn1)c1ccc(-c2ccccn2)s1	none
O=C(Nc1cccc(-c2nnco2)c1)c1cccs1	none
Fc1cccc(CN2CCN(C(=S)NCCc3ccccc3)CC2)c1	none
Cc1cc2c(cc1S(=O)(=O)N1CCN(c3ccccc3F)CC1)OCC(=O)N2	none
Cc1ccc(C(=O)NNc2c3ccccc3nc3ccccc23)cc1	MT1-MMP act inh 37 | MT1-MMP act val inactive
O=C1NC(=O)/C(=C\c2ccc(Br)o2)S1	none
CC1=NN(c2ccccc2)C(=O)/C1=C/C=C/C=C/N(C)C	MT1-MMP act inh 40, SKN-1 inh 66 | MT1-MMP act val inactive
CCn1c(O)c(/C=N/n2cnnc2)sc1=S	MT1-MMP act inh 30 | MT1-MMP act val inactive
CNc1ccccc1C(C)(C)c1cc(-c2cccc(Br)c2)no1	MT1-MMP act inh 62 | MT1-MMP act val 54
COc1ccc(CC(=O)NCc2ccc3c(c2)cc(C)n3C)cc1OC	none
C/C(=C/c1oc2ccc(O)cc2c1[N+](=O)[O-])N(C)C	MT1-MMP act inh 43 | MT1-MMP act val inactive
O=C(NCCC1=CCCCC1)C(=O)NCC(c1ccco1)N1CCN(c2ccccc2)CC1 (stereo not drawn)	none
COCCN(C(=O)Cc1ccc(OC)c(OC)c1)c1nc(-c2cc(OC)ccc2OC)cs1	none
N#Cc1cccnc1N1CCN(C(=O)c2ccccc2)CC1	none
CCn1c2ccccc2c2cc(NC(=O)CSc3nnc(-c4cccc(OC)c4)n3N)ccc21	none
O=c1[nH]cnc2sc(-c3ccccc3)cc12	MT1-MMP act inh 34 | MT1-MMP act val inactive
c1ccc(Nc2ccc(-n3ccnc3)nn2)cc1	none
Cc1cc([N+](=O)[O-])nn1CCCC(=O)NC1CCCCC1	none

Compound activity deposited in PubChem BioAssay by Sanford-Burnham Center for Chemical Genomics.
